# This is a sample that favours compounds with a hit; in the whole collection about 2.3% have one here.
# TRPC4 block: inhibitors of mouse TRPC4 channel, primary screen, Fluo4 calcium, HEK293 TRPC4beta/mu-opioid cells; Short transient receptor potential channel 4 (Mus musculus), Q9QUQ5; DAMGO-evoked Fluo4 calcium flux; active compounds read low; B-score at 10 µM; hit rate 0.39% among 300,000; AID 2247, 2010;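 active = B-score over 3 SD under the library average, no early fluorescence shift, positive overall ratio signal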
# Target sequence (Q9QUQ5 whole entry, looked up): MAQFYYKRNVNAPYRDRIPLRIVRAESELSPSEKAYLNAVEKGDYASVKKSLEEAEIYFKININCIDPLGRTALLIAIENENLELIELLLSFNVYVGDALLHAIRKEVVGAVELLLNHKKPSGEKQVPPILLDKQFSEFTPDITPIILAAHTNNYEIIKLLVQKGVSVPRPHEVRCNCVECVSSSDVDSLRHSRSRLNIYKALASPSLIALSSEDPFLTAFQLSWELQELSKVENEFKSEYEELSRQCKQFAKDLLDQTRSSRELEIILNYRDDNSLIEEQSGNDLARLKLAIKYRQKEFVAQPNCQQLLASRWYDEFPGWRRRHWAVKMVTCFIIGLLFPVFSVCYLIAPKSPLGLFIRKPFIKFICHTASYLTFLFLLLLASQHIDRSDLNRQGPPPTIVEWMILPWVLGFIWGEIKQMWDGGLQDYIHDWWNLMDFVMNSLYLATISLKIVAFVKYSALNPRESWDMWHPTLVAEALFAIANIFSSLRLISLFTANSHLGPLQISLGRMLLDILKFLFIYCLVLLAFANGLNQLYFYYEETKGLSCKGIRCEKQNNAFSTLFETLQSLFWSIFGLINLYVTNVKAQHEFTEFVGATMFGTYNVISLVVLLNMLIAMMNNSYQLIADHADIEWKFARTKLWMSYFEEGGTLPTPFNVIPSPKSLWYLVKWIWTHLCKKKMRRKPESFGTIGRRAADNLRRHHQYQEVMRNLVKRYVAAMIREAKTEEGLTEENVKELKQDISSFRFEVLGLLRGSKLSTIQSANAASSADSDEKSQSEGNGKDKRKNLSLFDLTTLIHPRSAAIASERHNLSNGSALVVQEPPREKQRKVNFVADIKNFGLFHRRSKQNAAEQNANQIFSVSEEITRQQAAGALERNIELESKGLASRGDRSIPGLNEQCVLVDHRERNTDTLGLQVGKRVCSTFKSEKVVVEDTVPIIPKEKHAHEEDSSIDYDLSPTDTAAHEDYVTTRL
#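 Assay system: HEK293 cells with stable TRPC4beta plus mu-opioid receptor expression. Dosing: single dose. Measured by: Fluo4 Ca2+ flux fluorescence. Also added: DAMGO in two steps, submaximal then maximal. Read-out: B score from integrated Fluo4 fluorescence ratio.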
# TRPC6 inh: mouse TRPC6 channel inhibitors, primary screen, cell-based, HEK293, membrane potential dye. Short transient receptor potential channel 6 (Mus musculus), Q61143. AID 2553, 2010. B-score at 10 µM. hit rate 1.1% among 310,000. ACh-evoked depolarization; active compounds read low;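 active = B-score under library mean minus 3 SD, initial fluorescence not abnormally high, positive integrated signal ratio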;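 note: B-score derived from integrated fluorescence ratio over the kinetic read; more negative B-score means stronger inhibition of depolarization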
# TRPC6 act: mouse TRPC6 channel activators, primary screen, cell-based, HEK293, membrane potential dye | B-score at 10 µM | HEK293-TRPC6 membrane potential dye fluorescence; active compounds read high | hit rate 0.13% among 310,000;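 active = B-score of the integrated fluorescence ratio above library mean plus 3 SD, and starting fluorescence ratio within library mean plus 5 SD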;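 note: higher score means more depolarization so channel activation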
# TRPC4 agonist: activators of mouse TRPC4 channel, primary screen, Fluo4 calcium, HEK293 TRPC4beta/mu-opioid cells; Fluo4 calcium fluorescence; active compounds read high; B-score at 10 µM; AID 2237, 2010; hit rate 0.49% among 310,000;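 active = B-score above 5 SD of library B-scores, and initial fluorescence ratio not above library mean plus 5 SD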;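 note: positive B-score marks a calcium rise read as TRPC4 activation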
#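 Assay system: HEK293 cells stably co-expressing mouse TRPC4beta and mu-opioid receptor / Timing: Fluo4 dye loading 45 min at room temperature, 110 s recording / Signal: Fluo4 calcium-sensitive dye fluorescence, kinetic, 1 Hz baseline / Read-out: integrated baseline-normalised fluorescence ratio, converted to per-well B score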
# TRPC4 potent: positive allosteric modulators of TRPC4, primary screen, cell-based, mouse TRPC4beta, HEK293 mu-opioid, Fluo-4 calcium; Short transient receptor potential channel 4 (Mus musculus), Q9QUQ5; DAMGO EC20, Fluo-4 Ca2+ flux; active compounds read high; B-score at 10 µM; hit rate 0.42% among 310,000; AID 2227, 2009;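 active = B-score of calcium response area above 5 SD of library B-scores, with initial fluorescence ratio within 5 SD of library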;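 note: B-score of integrated fluorescence ratio over time as area under calcium response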
# TRPC4 sel inh 2: mouse TRPC4 off-target activity of TRPC6 inhibitors, second screen. shares compounds with TRPC6 inh. HEK293 TRPC4/MOR, membrane potential dye fluorescence; channel activated by saturating DAMGO dose. inhibition, % at 10 µM. hit rate 42% among 920. AID 2776;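 active = compounds whose fluorescence signal differed from control wells by over 3 SD, either direction, in both duplicate plates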
# TRPC4 spec: mouse TRPC4 modulation by TRPC6 hits, confirmation, selectivity assay for TRPC6 inhibitor project, cell-based, HEK293 TRPC4/mu-opioid, membrane potential dye. shares compounds with TRPC6 inh. membrane potential fluorescence. activity change, negative = inhibition, % at 10 µM. hit rate 61% among 920;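 active = rise or fall in signal beyond 3 SD of buffer-only wells in both replicate plates, either sign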;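 note: integrated kinetic ratio of fluorescence range over baseline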
# HEK293 MPD ctr 2-1: nonspecific membrane potential effects, parental HEK293, confirmation, counter-screen for TRPC6 inhibitor project, cell-based, second counter screen. shares compounds with TRPC6 inh. parental HEK293 membrane potential dye fluorescence; maximal acetylcholine challenge after compound addition. signal change vs control, % at 10 µM. hit rate 31% among 920;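 active = membrane potential signal moving either way by over 3 SD of the maximum-effect control, in both duplicate plates, meaning non-specific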
# HEK293 MPD ctr-1: membrane potential modulation in parental HEK293, confirmation, counter-screen for TRPC6 inhibitor project, cell-based; membrane potential signal change, % at 10 µM; parental HEK293 membrane potential dye fluorescence; shares compounds with TRPC6 inh; hit rate 60% among 920;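 active = membrane potential signal shifting up or down by more than 3 SD of buffer-only wells, on both duplicate plates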
# HEK293 MPD ctr-2: parental HEK293 membrane potential modulation, confirmation, counter-screen for TRPC6 modulator project, cell-based; membrane potential dye fluorescence; membrane potential signal change, % at 10 µM; hit rate 51% among 2,400; shares compounds with TRPC6 inh;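 active = membrane potential signal moves up or down beyond 5 SD from buffer-only wells, on both duplicate plates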
# HEK293 MPD ctr 2-2: parental HEK293 nonspecific activity of TRPC6 modulators, second screen. shares compounds with TRPC6 inh. membrane potential dye fluorescence; after compound, maximal acetylcholine stimulation. inhibition, % at 10 µM. hit rate 14% among 2,400. AID 488926;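 active = membrane potential signal drops by more than 5 SD from the mean control signal, in both duplicate plates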;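 note: plate controls were acetylcholine ECmax control wells for no effect and buffer only wells for full effect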
# TRPC4 ctr mod: TRPC4 modulation by TRPC6 hit compounds, confirmation, selectivity assay for TRPC6 modulator project, cell-based, HEK293 TRPC4/mu-opioid, membrane potential dye, mouse | membrane potential fluorescence | hit rate 69% among 2,400 | percent change from control (negative = decrease, positive = increase), % at 10 µM | shares compounds with TRPC6 inh;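 active = membrane potential signal moved up or down beyond 5 SD of buffer control wells, in both duplicate plates, actives on both sides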;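 note: plate controls were assay buffer wells for no effect and DAMGO maximal-effect wells for full effect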
# TRPC4 ctr inh 2: second check of whether TRPC6 modulators also affect mouse TRPC4. shares compounds with TRPC6 inh. HEK293 TRPC4/mu-opioid, membrane potential dye fluorescence; stimulated with maximal-effect DAMGO. inhibition, % at 10 µM. hit rate 55% among 2,400;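 active = drop in membrane potential signal beyond 5 SD of the control wells in both duplicate plates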;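 note: TRPC4 counter screen for TRPC6 hits run under conditions tuned for TRPC6 not TRPC4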
# TRPC6 inh conf: mouse TRPC6 channel inhibitors, confirmation, HEK293 cells, membrane potential dye, duplicate. shares compounds with TRPC6 inh. ACh-evoked depolarization. inhibition, % at 10 µM. hit rate 43% among 3,300. AID 488960, 2010;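 active = fluorescence ratio falls more than 5 SD below the full-stimulation control mean, in both duplicate runs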;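 note: integrated fluorescence ratio of peak minus minimum over baseline after agonist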
# TRPC6 act confirm: mouse TRPC6 channel activators, confirmation, HEK293 cells, membrane potential dye, duplicate | AID 488961, 2010 | hit rate 11% among 2,800 | activation, % at 10 µM | HEK293-TRPC6 membrane potential dye fluorescence, FDSS | shares compounds with TRPC6 inh;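 active = ratio signal rise beyond 5 SD above unstimulated control wells' mean, seen in both duplicate runs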;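 note: plate controls were buffer EC0 wells for no effect and acetylcholine ECmax response for full effect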
# Active calls of the source: *; i = inactive; nt = no result given.
SMILES,TRPC4 block,TRPC6 inh,TRPC6 act,TRPC4 agonist,TRPC4 potent,TRPC4 sel inh 2,TRPC4 spec,HEK293 MPD ctr 2-1,HEK293 MPD ctr-1,HEK293 MPD ctr-2,HEK293 MPD ctr 2-2,TRPC4 ctr mod,TRPC4 ctr inh 2,TRPC6 inh conf,TRPC6 act confirm
CN(C)S(=O)(=O)c1cccc(COC(=O)c2ccc3c(c2)OCO3)c1,i,i,i,i,i,nt,nt,nt,nt,nt,nt,nt,nt,nt,nt
O=C(NCc1ccco1)C1CCN(C(=O)c2ccc([N+](=O)[O-])cc2)CC1,i,i,i,i,i,nt,nt,nt,nt,nt,nt,nt,nt,nt,nt
Clc1ccc2c(N3CCCC3)ccnc2c1,-6*,-9*,i,i,i,76%*,-25%*,37%*,-478%*,nt,nt,nt,nt,64%*,i
CC1=Nc2ccccc2/C1=C/c1sc(=N)n(-c2nccs2)c1O,i,i,36*,i,i,nt,nt,nt,nt,714%*,i,110%*,i,i,192%*
CCN(CC)CCNc1nc(-n2nc(C)cc2C)nc2sc3c(c12)CC(C)(C)OC3,i,-6.3*,i,i,i,nt,nt,nt,nt,i,i,i,40%*,i,i
O=C1N=c2ccccc2=C1c1c(O)[nH]c2c(C(F)(F)F)cccc12,i,i,i,i,i,nt,nt,nt,nt,nt,nt,nt,nt,nt,nt
c1cc2c3c(cccc3c1)C(N1CCCCCC1)=N2,i,-12*,i,i,i,nt,nt,nt,nt,-208%*,i,-46%*,68%*,i,i
O=C(CN1C(=O)c2ccc(Br)cc2C1=O)NCC1CCCO1 (stereo not given),i,-8.9*,i,i,i,nt,nt,nt,nt,i,i,i,i,82%*,nt
Fc1ccc(NC(=S)Nc2ccccc2OC(F)F)cc1Cl,i,-6.5*,i,i,i,nt,nt,nt,nt,i,i,i,35%*,i,i
CN(C)CC/C=C1/c2cc(F)ccc2Sc2ccc(Cl)cc21,i,-5.3*,i,i,i,nt,nt,nt,nt,i,i,9.5%*,58%*,i,i

# From PubChem
